# Results from different studies.
# Target: Muscle, skeletal receptor tyrosine-protein kinase (MUSK, Homo sapiens, UniProt O15146)
# One construct used (O15146 1-869): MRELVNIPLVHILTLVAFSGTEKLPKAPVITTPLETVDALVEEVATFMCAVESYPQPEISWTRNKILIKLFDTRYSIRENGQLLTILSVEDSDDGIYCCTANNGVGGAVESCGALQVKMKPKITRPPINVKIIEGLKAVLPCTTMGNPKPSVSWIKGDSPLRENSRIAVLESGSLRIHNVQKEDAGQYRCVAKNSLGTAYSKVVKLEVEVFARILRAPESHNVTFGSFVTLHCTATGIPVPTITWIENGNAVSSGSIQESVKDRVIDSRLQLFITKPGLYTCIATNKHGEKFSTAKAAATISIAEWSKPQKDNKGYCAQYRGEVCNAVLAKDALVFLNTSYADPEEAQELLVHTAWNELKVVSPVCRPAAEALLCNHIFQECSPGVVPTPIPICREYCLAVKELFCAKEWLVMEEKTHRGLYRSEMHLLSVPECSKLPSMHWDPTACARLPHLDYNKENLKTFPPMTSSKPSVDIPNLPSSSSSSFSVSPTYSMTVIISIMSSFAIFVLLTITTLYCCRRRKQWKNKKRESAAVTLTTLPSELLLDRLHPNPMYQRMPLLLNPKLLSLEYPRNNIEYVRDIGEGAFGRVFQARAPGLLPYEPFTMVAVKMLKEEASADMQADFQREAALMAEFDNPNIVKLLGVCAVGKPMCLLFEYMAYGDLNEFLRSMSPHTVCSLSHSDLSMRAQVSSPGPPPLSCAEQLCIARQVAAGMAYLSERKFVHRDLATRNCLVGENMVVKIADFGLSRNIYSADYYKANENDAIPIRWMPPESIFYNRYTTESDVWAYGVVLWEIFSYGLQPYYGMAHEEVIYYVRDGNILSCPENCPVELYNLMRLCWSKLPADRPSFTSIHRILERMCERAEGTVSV
SMILES,test,conditions,remaining binding
O=C(NCCCN1CCOCC1)c1ccc(Nc2ncc(Cl)c(-c3ccc(Cl)s3)n2)cc1,"binding, competition with immobilised ligand",1 µM,54%
COc1ccnn2ncc(-c3ccnc(N(C)C)n3)c12,binding,1 µM,93%
FC(F)(F)c1ccc2c(c1)nc(-c1cccnc1)n2C1CC1,"cell-free assay, competition with immobilised ligand",1 µM,100%
O=C(c1ccc(Nc2nccc(-c3cc4ccccc4s3)n2)cc1)N1CCC(N2CCCC2)CC1,"binding, competition with immobilised ligand",1 µM,72%
FC(F)(F)Oc1cccc(-c2cnc3ccc(-c4ccncc4)nn23)c1,"cell-free assay, competition with immobilised ligand",5 µM,99%
COc1ccc2c(c1)O[C@@H](c1ccc(OC)c(OC)c1)C[C@H]2NC(=O)C1(c2ccc3c(c2)OC(F)(F)O3)CC1,"cell-free assay, competition with immobilised ligand",1 µM,94%
COc1cnc(Nc2cccc(S(N)(=O)=O)c2)nc1N1CCN(c2ccccc2)C(=O)C1,"binding, competition with immobilised ligand",1 µM,99%
CCN1CCN(Cc2ccc(C(=O)Nc3ccc(C)c(Oc4ccc5c(c4)CC(=O)N5)c3)cc2C(F)(F)F)CC1,"binding, competition with immobilised ligand",1 µM,100%
Cc1cnc(Nc2ccc(C(=O)N3CCC(N4CCCC4)CC3)cc2)nc1-c1cc2ccccc2s1,"binding, competition with immobilised ligand",1 µM,30%
Cc1cnn2ncc(-c3ccnc(N(C)C)n3)c2c1,binding,1 µM,79%
O=C(NCc1ncc(C(F)(F)F)cc1Cl)c1ccc2c(c1)C1(CCS(=O)(=O)CC1)[C@@H](C1CC1)N2S(=O)(=O)c1ccc(F)cc1,"cell-free assay, competition with immobilised ligand",1 µM,79%
Nc1ncc2c(n1)-c1c([nH]c3ccc(C#CC4CC4)cc13)CCCC2,"binding, competition with immobilised ligand",1 µM,100%
CCCCN(CCCC)C(=O)CN1C[C@@H](c2cc(OC)c3c(c2)OCO3)[C@H](C(=O)O)[C@H]1CC(C)(C)CCC,"cell-free assay, competition with immobilised ligand",1 µM,78.7%
O=C(Nc1c[nH]nc1C(=O)NC1CCNCC1)c1cc(F)cc(F)c1,"binding, competition with immobilised ligand",1 µM,88%
N[C@H]1CCN(c2nccc(-c3cnn4ncccc34)n2)C1,binding,1 µM,100%
N#Cc1ccc(Nc2ccc3[nH]c(=O)[nH]c3c2)c(Cl)c1,"cell-free assay, competition with immobilised ligand",1 µM,100%
CN(C)c1nccc(-c2cnc3ncccn23)n1,binding,1 µM,83%
O=C(NS(=O)(=O)c1ccc(NCC2CCOCC2)c([N+](=O)[O-])c1)c1ccc(N2CCN(Cc3ccc(C(F)(F)F)cc3-c3ccc(Cl)cc3)CC2)cc1Oc1cnc2[nH]ccc2c1,"cell-free assay, competition with immobilised ligand",1 µM,98%
C[C@@H]1CCN(c2nccc(-c3cnn4ncccc34)n2)C1,binding,1 µM,92%
Cc1c(NC(=O)c2cc(C(N)=O)nc3cc(F)ccc23)c(C(F)(F)F)nn1Cc1ccc(C#N)cc1,"cell-free assay, competition with immobilised ligand",1 µM,95%
CN(c1nccc(-c2cnn3ncccc23)n1)C1CC1,binding,1 µM,100%
COc1ncc2cc3ccccc3nc2c1C#N,"cell-free assay, competition with immobilised ligand",5 µM,100%
